# Compound activity deposited in PubChem BioAssay by Broad Institute.
# HIF activator: HIF pathway transcriptional activators, primary screen, cell-based, U2OS HRE-luciferase, luminescence; activation, % at 7.5 µM (by protocol); hit rate 0.32% among 300,000; AID 1910, 2009; U2OS HRE-luciferase reporter; normalized: DMSO 0%, desferrioxamine 100%;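 active = mean activation of at least 10% of the iron chelator positive control signal, with at least half of replicates also reaching 10%; inconclusive = mean and replicate majority disagree about reaching 10%; inactive = mean and most replicates under 10%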
# CSC inhib: cancer stem cell viability inhibitors, primary screen, luminescence | cancer stem cell-like cells viability | inhibition, % at 7.5 µM | hit rate 1.1% among 300,000; in the data active = inhibition above about 75%; inconclusive = no clear call, values can overlap the other calls; tested in HMLE shEcad cells
# Calb FLC: C. albicans growth inhibition with fluconazole, primary screen, CaCi-2 strain, Alamar Blue fluorescence. AID 1979, 2009. hit rate 0.57% among 300,000. growth inhibition, % (test concentration not listed). C. albicans CaCi-2 (fluconazole-resistant clinical isolate) + fluconazole, 48 h;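 active = growth inhibition above about 58% in most replicates, limit read from the data, passing the limit was not always enough; inconclusive = exactly half the replicates above a set limit; inactive = most replicates below a set limit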;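 note: all wells also contain fluconazole at 8 µg/ml as a sub-toxic cotreatment; 0% = median of DMSO wells and 100% = median of geldanamycin control wells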
# T cruzi inh: inhibitors of intracellular T. cruzi growth, primary screen, luminescence, NIH3T3 host cells; T. cruzi beta-gal in NIH3T3, 90 h; inhibition, % (test concentration not listed); hit rate 1.4% among 300,000;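 active = mean inhibition across valid replicates above about 55%, limit read from the data; inconclusive = mean below that limit but half or more replicates reach it; inactive = mean below it, under half of replicates reach it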;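 note: signal also drops with host cell toxicity which is not excluded here; 0% = plate median of DMSO wells and 100% = zero luminescence signal; higher percent means less beta-gal luminescence so fewer parasites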
#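 Test system: β-gal T. cruzi (Tulahuen C4) inside NIH/3T3 cells / Quantity: 5,000 cells/well / Measured by: luminescence from GalScreen with 0.05% NP40, read after 60 min / Medium: DMEM plus 2% FBS / Measure: parasite load inhibition, % / Reagent: Tulahuen C4 trypomastigotes, 5000/well / Schedule: co-culture of at least 90 h after 3 h attachment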
# Beta apoptosis: inhibitors of cytokine-induced beta cell apoptosis, primary screen, luminescence; INS-1E cytokine-induced death, ATP luminescence, 48 h; percent of positive-control rescue, neutral wells zero; protection from apoptosis, % (no concentration beside the values); hit rate 0.8% among 300,000; AID 435005, 2010;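 active = Every replicate reaches about 75%, or at least half do and their mean reaches it too, limit read from the data; inconclusive = At least half of replicates reach the limit but their mean does not; inactive = Under half of replicates reach the limit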;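 note: 0% = cytokine-treated negative control wells and 100% = positive control rescue; higher means more ATP so stronger rescue from cytokine killing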
# PolyA inhibitor: polyadenylation inhibitors in yeast reporter cells, primary screen, luminescence, S. cerevisiae. hit rate 0.02% among 300,000. S. cerevisiae SKY197-pL101 polyadenylation reporter, beta-gal luminescence; efflux-impaired pdr1/pdr3 knockout yeast; score 100 = 6 SD above DMSO. activity score, % at 12 µM. AID 1875, 2009;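 active = lowest replicate activity score at least 50, where 100 means six control SD above control mean; inconclusive = lowest score under 50 but half or more replicates reach 50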;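 note: yeast exposed to compound for 9 h at 30 °C; higher score means more reporter readthrough which indicates perturbed polyadenylation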
# Active calls of the source: *; u = inconclusive; x = not tested or not shown. A selection: hits, their analogues and other compounds. The true share with any hit is near 3.1%.
SMILES,HIF activator,CSC inhib,Calb FLC,T cruzi inh,Beta apoptosis,PolyA inhibitor
COc1ccccc1NC(=O)CN1CCN(c2ccccc2OC)CC1,-1.2,x,62.8*,14.8,2.6,11.3
Cc1ccc(C)c(NC(=O)C[n+]2ccccc2)c1,-0.3,-5.1,-7.7,-6.4,-2.5,-3.3
O=C(O)c1ccc(S(=O)(=O)c2ccc3c(c2)C(=O)N(NC(=O)c2cccnc2)C3=O)cc1,0.2,-5.0,3.2,-5.2,-6.4,-4.0
COC(=O)[C@H]1[C@H]2C[C@@H]3c4[nH]c5cc(OC)ccc5c4CCN3C[C@H]2C[C@@H](OC(=O)/C=C/c2cc(OC)c(OC)c(OC)c2)[C@@H]1OC,x,4.4,x,x,4.4,x
O=C(COc1ccc(Cl)cc1)Nc1ncc([N+](=O)[O-])s1,-1.8,x,97.6*,-4.0,x,5.4
CCCCc1ccc(N/C(N)=N/c2nc(C)cc(C)n2)cc1,0.1,43.7,-4.8,74.8*,123.8*,14.8
COc1ccccc1NC(=S)N(Cc1ccc(C)cc1)Cc1ccccn1,0.2,2.5,7.2,54.6*,0.8,-3.5
COc1ccc(CCNC(=O)C(=O)NCC2OCCN2S(=O)(=O)c2cc(F)ccc2F)cc1OC (stereo not drawn),-0.2,-6.6,3.6,-7.2,-10.8,6.6
Oc1ccc(/C=N/Nc2ncc(Br)cn2)c(O)c1,18.9*,90.8*,1.7,-8.2,86.9*,-30.9
COc1ccc(NC(=O)CSc2nnc(NC(=O)C3CCC3)s2)c(OC)c1,-0.1,-9.8,-5.6,14.5,3.3,-9.8
CCOC(=O)CN1C(=O)/C(=C/c2ccccc2Br)Oc2ccccc21,0.1,-5.4,-7.2,0.3,0.7,-14.2
O=C(Nc1ccc(OC(F)F)cc1)Nc1cccc(C(F)(F)F)c1,-0.1,70.8,-18.0,42.3,77.7*,-8.9
N=C1C(c2nc3ccccc3s2)=C(O)CN1c1ccccc1,2.8,37.7,4.0,-12.5,2.6,-3.5
Cc1[nH]n(-c2ccc([N+](=O)[O-])cc2)c(=O)c1C=NCCN1CCN(C(=O)c2ccc(F)cc2)CC1,-0.3,44.5,-21.0,5.7,x,-7.5
COc1cccc(C(=O)Nc2ncc3c(n2)CC(c2ccc(OC)cc2OC)CC3=O)c1 (stereo not drawn),1.0,x,24.4,-47.1,0.2,-5.5
CCCCCCCCCCn1ccc(=N)cc1,-2.1,35.9,108.0*,76.6*,116.4*,-19.2
COc1c(C)cc(Br)cc1C(=O)Nc1ccc(Cc2ccncc2)cc1,-0.5,-1.1,6.0,60.5*,0.7,1.3
N#Cc1cccc(C#N)c1Oc1ccc(S(=O)(=O)Nc2ccc(Cl)cc2)cc1,-0.2,22.6,4.3,30.0,7.1,-16.6
COc1ccc(-c2ccc(C(C)=O)cc2)cc1[C@H]1[C@H]2C=CC[C@@H](C)[C@@H]2C(=O)N1Cc1ccccc1,-1.9,19.0,15.0,60.0*,12.0,4.5
COc1ccc(-n2nc(C(=O)c3cccs3)cc(-c3nc4ccccc4[nH]3)c2=N)cc1,1.2,48.6,-25.2,72.7*,-18.7,-11.3
CCC(=O)NC(=S)Nc1ccc(NC(=O)c2cccc([N+](=O)[O-])c2C)cc1,14.5*,11.7,-5.1,-6.0,0.2,16.1
O=C(Nc1nc(-c2ccccn2)cs1)c1cc2ccccc2o1,1.3,46.6,98.6*,76.9*,2.4,7.8
Cc1nnc(SCC(=O)NC2CCCC(C)C2C)n1N (stereo not drawn),x,-6.0,x,x,-3.9,x
CCCN(S(=O)(=O)c1ccccc1F)S(=O)(=O)c1ccccc1Br,-0.3,1.3,4.3,24.8,0.2,-12.2
CCCCCCCCn1ccc(=N)cc1,0.0,25.0,1.3,38.5,130.2*,-7.7
SMILES,HIF activator,CSC inhib,Calb FLC,T cruzi inh,Beta apoptosis,PolyA inhibitor
COc1ccc(CNC(=O)CSc2nnc(-c3ccc(NC(C)=O)cc3)n2C)cc1,0.2,x,14.9,-10.8,-2.0,8.6
COc1ccc(N2C3=C(CC4=C2CC(C)(C)CC4=O)C(=O)CC(C)(C)C3)cc1,0.0,69.6,-5.0,63.6*,-8.7,3.6
CC(C)c1onc(C(=O)Nc2sc3c(c2C#N)CCC3)c1[N+](=O)[O-],191.3*,-11.2,34.9,-16.5,0.4,-11.8
CN(c1ccccc1)c1ccc(/C=C(\C#N)c2nnc3n2CCCCC3)cc1[N+](=O)[O-],0.3,80.0*,-21.0,-11.3,3.6,-21.4
O=c1cc(CNc2cc(C(F)(F)F)cc(C(F)(F)F)c2)nc2sccn12,-0.2,80.7*,0.9,9.7,6.6,-0.6
Cc1ccc(NC(=O)c2ccc([N+](=O)[O-])o2)cc1C,2.5,-14.5,116.7*,u,x,-53.6
COc1ccc(C2=CSC3=NCCN23)cc1,-5.7,-8.7,-28.8,-3.6,5.5,-1.7
COC(=O)c1cc(=O)n(CCc2ccc(OC)cc2)c(=Nc2ccc(F)c(Cl)c2)s1,0.1,100.0*,-1.7,42.4,52.7,-4.3
CC(C)C[C@H](NC(=O)OC(C)(C)C)C(=O)N/N=C/C1=Cc2ccccc2OC1C (stereo partly drawn),0.4,x,5.2,68.6*,19.1,7.7
Cc1cccc(CN2C(=O)c3ccccc3S(=O)(=O)c3ccc(C(=O)NCCCN4CCCC4)cc32)c1,-0.6,x,0.3,31.0,x,18.9
CN(C)CCn1c2c(c(SCC(=O)Nc3cccc4ccccc34)nc1=O)CCC2,0.3,x,2.7,27.5,-6.4,-8.9
CCCCc1ccc(NC(=S)NCc2cccs2)cc1,0.1,13.7,-26.1,69.5*,1.8,9.9
CCSc1nc(-c2ccccc2)c2cc(Cl)ccc2n1,-0.2,-17.6,-9.2,28.7,x,-12.7
O=C(NCc1nnnn1-c1ccc(F)cc1)c1ccc([N+](=O)[O-])o1,-3.4,-8.4,65.2,45.9,-29.9,-1.6
O=c1cc(-c2ccccc2)[nH]n1-c1ccc([N+](=O)[O-])cc1,0.9,138.4*,19.3,10.4,40.2,-49.4
O=C1CCCCCN1Cc1nnc(SCc2nc3ccccc3s2)n1-c1ccccn1,5.2,-6.6,1.3,-1.2,-3.0,0.1
O=C1ON=C(c2ccc(Cl)cc2)/C1=C/c1ccc(O)cc1,0.4,79.3*,-1.8,-11.7,-36.5,-13.6
O=C(C1=C[C@H](C2CCCCC2)C[C@H](OCCCCO)O1)N1CCN(Cc2ccc3c(c2)OCO3)CC1,-3.6,13.1,15.3,56.2*,3.9,-19.0
Cc1ccc(CNC(=O)C2CCC(=O)N(Cc3ccccc3F)C2)s1 (stereo not drawn),1.0,-1.8,2.6,8.7,-5.1,16.2
CN(C)CCCN(C(=O)c1cc(-c2cccs2)nc2ccccc12)c1nc2ccc(F)cc2s1,0.9,102.9*,-6.1,29.8,6.0,-3.6
